These results are taken from ChEMBL document CHEMBL4261549 (Medchemcomm, 2017).

One may read the IC50 as the concentration that inhibits the measured activity by half. A higher IC50 goes with lower potency.

Data set [1] concerns PC-3. Put plainly: Antiproliferative activity against human PC3 cells after 48 hrs by MTT assay. Format: functional, cell-based. As to conditions: PC-3, 48 h. The gist of the method: (§1)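 MTT dye-uptake viability assay; cells seeded at 2.5 × 10^3 per well, grown in RPMI 1640/DMEM with 10% FBS and penicillin/streptomycin at 37 °C, 5% CO2. Exposure to compounds for 48 h over 100 nM to 100 μM. IC50 versus untreated control, given as mean ± SD of three independent experiments.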
(Tetrazolium dyes change colour on reduction, which living cells bring about.)

The next data set deals with HCT-116. The data set can be described thus: Antiproliferative activity against human HCT116 cells after 48 hrs by MTT assay. As to conditions: HCT-116, 48 h. Format: functional, cell-based. The method in brief: as §1
For a further data set, the system named is MCF7. Put plainly: Antiproliferative activity against human MCF7 cells after 48 hrs by MTT assay. Format: functional, cell-based. As to conditions: MCF7, 48 h. The gist of the method: as §1
A further data set relates to BPH-1. The data set can be described thus: Antiproliferative activity against human BPH1 cells after 48 hrs by MTT assay. Format: cell-based. Particulars: BPH-1, 48 h.
Data set [2] deals with PC-3. The data set can be described thus: Antimigratory activity against human PC3 cells assessed as reduction in wound closure after 48 hrs by inverted microscopic assay. Particulars: in the assay text read “24 hrs” for “48 hrs”. Format: functional, cell-based. The gist of the method: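 Scratch assay. PC-3 cells (5 × 10^5 per well) grown 24 h to a confluent monolayer, then serum-starved 24 h. Monolayer scratched with a pipette tip and washed, then treated in 1.0% serum medium with graded concentrations or DMSO for 24 h. Photographed at 20×. % wound closure = [1 – (area t1/area t0) × 100%].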

Data set [3] has as its system PC-3. Put plainly: Inhibition of VEGF-induced cell scattering in human PC3 cells at 2.5 to 4.5 uM after 24 to 48 hrs by inverted microscopic assay. Format: functional, cell-based. The gist of the method:
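PC-3 cells seeded at 1000 per well and grown 3–4 days into discrete colonies. Stimulated with VEGF in growth medium with graded concentrations. After overnight (24 h) incubation, individual colonies observed by bright-field/inverted microscopy and photographed. Representative of three experiments.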

In data set [4] the test system is PC-3. The data set can be described thus: Anti-invasive activity against human PC3 cells after 48 hrs by Boyden chamber assay. Format: functional, cell-based. The method in brief:
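Matrigel (Boyden chamber) invasion kit used per manufacturer. PC-3 cells (1.2 × 10^6 per well) treated with graded concentrations or DMSO vehicle. Invaded cells counted per field and imaged at 20× magnification. Three independent experiments.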

Data set [5] relates to PC-3. Put plainly: Inhibition of colony formation in human PC3 cells at 2.5 to 4.5 uM after 5 days by crystal violet staining based inverted microscopic assay. Format: functional, cell-based. The gist of the method: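 Clonogenic assay. PC-3 cells (1 × 10^3 per well) plated, medium replaced after 24 h, then exposed to graded concentrations or DMSO vehicle for 5 days. Colonies stained with crystal violet, counted randomly and imaged at 20×. Three independent experiments.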

In data set [6] the test system is PC-3. The data set can be described thus: Induction of mitochondrial membrane potential loss in human PC3 cells after 24 hrs by JC1 staining based fluorescence microscopic method. Format: functional, cell-based. The gist of the method:
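Treated PC-3 cells (1 × 10^6 per well) washed with cold PBS and stained with JC-1 at 1 μM final for 30 min at 37 °C. Aggregates and monomers assessed by fluorescence microscopy.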

Data set [7] relates to PC-3. Put plainly: Induction of apoptosis in human PC3 cells assessed as caspase-3/7 activation by caspase3/7-Glo assay. Format: functional, cell-based. The gist of the method:
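Cells seeded at 5 × 10^3 per well in 96-well plates for 24 h, then treated. Caspase-3/7 Glo reagent/substrate mix added for 25 min, and luminescence read.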

The species entered for data set [8] is Homo sapiens. Put plainly: Inhibition of PI3K/Akt signaling in human PC3 cells assessed as downregulation of NF-kB expression after 24 hrs by Western blot method. Format: cell-based. The gist of the method:
(§2)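 PC-3 cells exposed to indicated concentrations or DMSO, then lysed. Equal protein amounts analysed by western blotting, with β-actin as loading control. Representative of three independent experiments.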
In general terms: In western blotting, separated proteins are transferred to a membrane and probed.

Data set [9] concerns the target RAC-alpha serine/threonine-protein kinase (Homo sapiens) (UniProt P31749). Put plainly: Inhibition of AKT phosphorylation in human PC3 cells at 2.5 to 4.5 uM after 24 hrs by Western blot method. Format: cell-based. The gist of the method:
as §2

Data set [10] has as its system PC-3. Put plainly: Effect on total AKT protein expression in human PC3 cells at 2.5 to 4.5 uM after 24 hrs by Western blot method. Format: ADME, cell-based. Particulars: pc-3, 24 h. The gist of the method:
as §2

Data set [11] deals with Serine/threonine-protein kinase mTOR (Homo sapiens) (UniProt P42345). Put plainly: Inhibition of mTOR phosphorylation in human PC3 cells at 2.5 to 4.5 uM after 24 hrs by Western blot method. Format: cell-based. The method in brief: as §2
For data set [12] the target is unchanged. The data set can be described thus: Inhibition of mTOR signaling in human PC3 cells assessed as reduction in S6K protein expression at 2.5 to 4.5 uM after 24 hrs by Western blot method. Format: cell-based. The gist of the method:
as §2

Data set [13] relates to PC-3. Put plainly: Effect on total mTOR protein expression in human PC3 cells at 2.5 to 4.5 uM after 24 hrs by Western blot method. Format: ADME, cell-based. As to conditions: pc-3, 24 h. The gist of the method: as §2
The subject of data set [14] is PC-3. The data set can be described thus: Anti-invasive activity against human PC3 cells assessed as increase in TIMP1 protein expression after 24 hrs by Western blot method. Format: functional, cell-based. The method in brief:
as §2

The species named for data set [15] is Homo sapiens. The data set can be described thus: Inhibition of PI3K/Akt in human PC3 cells assessed as reduction in NF-kB dependant MMP2 activation after 48 hrs by gelatin zymographic method. Format: cell-based. The gist of the method:
(§3)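 Gelatin zymography. Subconfluent (70–80%) PC-3 cells in fresh medium incubated 48 h with increasing concentrations. Equal protein from conditioned media run on 7.5% SDS-PAGE containing 0.1% gelatin, 100 V, 3 h, 4 °C. Gels washed in 2% Triton X-100, incubated overnight at 37 °C in Tris-HCl pH 8.0/10 mM CaCl2 buffer, then Coomassie stained. BSA as loading control.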

The species entered for data set [16] is Homo sapiens. Put plainly: Inhibition of PI3K/Akt in human PC3 cells assessed as reduction in NF-kB dependant MMP9 activation after 48 hrs by gelatin zymographic method. Format: cell-based. The method in brief:
as §3

Data set [17] is filed under the species Homo sapiens. Put plainly: Inhibition of PI3K/Akt in human PC3 cells assessed as downregulation of NF-kB dependant MMP2 protein expression at 2.5 to 4.5 uM after 24 hrs by Western blot method. Format: cell-based. The method in brief:
as §2

Data set [18] deals with PC-3. Put plainly: Inhibition of PI3K/Akt in human PC3 cells assessed as downregulation of NF-kB dependant MMP9 protein expression at 2.5 to 4.5 uM after 24 hrs by Western blot method. Format: functional, cell-based. The method in brief:
as §2

The subject of data set [19] is PC-3. The data set can be described thus: Antimetastatic activity against human PC3 cells assessed as increase in E-cadherin protein expression at 2.5 to 4.5 uM after 24 hrs by Western blot method. Format: functional, cell-based. The method in brief:
as §2

For data set [20], the system named is PC-3. Put plainly: Antimetastatic activity against human PC3 cells assessed as decrease in vimentin protein expression at 2.5 to 4.5 uM after 24 hrs by Western blot method. Format: functional, cell-based. The gist of the method:
as §2

Activity calls are given as the source filed them. The rule behind the calls is not given here.

Chain of RAC-alpha serine/threonine-protein kinase (Homo sapiens) (P31749 whole entry): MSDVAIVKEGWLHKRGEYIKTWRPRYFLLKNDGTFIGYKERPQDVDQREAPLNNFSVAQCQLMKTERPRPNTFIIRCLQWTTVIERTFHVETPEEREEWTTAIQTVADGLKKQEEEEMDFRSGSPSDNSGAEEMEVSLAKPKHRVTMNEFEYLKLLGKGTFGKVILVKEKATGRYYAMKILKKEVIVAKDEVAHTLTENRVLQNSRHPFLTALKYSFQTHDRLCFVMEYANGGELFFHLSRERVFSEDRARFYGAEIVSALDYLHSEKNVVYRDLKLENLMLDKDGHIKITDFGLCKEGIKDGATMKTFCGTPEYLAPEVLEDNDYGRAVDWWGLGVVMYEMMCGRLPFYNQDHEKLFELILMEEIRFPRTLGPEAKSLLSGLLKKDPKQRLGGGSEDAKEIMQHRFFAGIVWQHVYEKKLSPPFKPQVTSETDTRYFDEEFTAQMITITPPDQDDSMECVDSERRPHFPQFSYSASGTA

Consider `COc1cc(/C=C/C(C)=O)ccc1OCc1cn(-c2ccccc2OC)nn1`, for which the half-maximal inhibitory concentration (IC50) in the data set with PC-3 [1] is 2.04 µM; in the data set on HCT-116 it was 25.7 µM; in the data set on MCF7, 29.1 µM.
On the same counts, the results for `COc1cc(/C=C/C(C)=O)ccc1OCc1cn(-c2c(F)cccc2F)nn1` are 24.2 µM, 37.7 µM and 2.03 µM.
The corresponding values for `COc1cc(/C=C/C(C)=O)ccc1OCc1cn(-c2cc(F)cc(Br)c2)nn1` are 56.9 µM, 45.4 µM and 65.5 µM.
Take `COc1cc(/C=C/C(C)=O)ccc1OCc1cn(-c2c(Cl)cccc2Cl)nn1`: the IC50 in the data set on PC-3 [1] was 3.07 µM; in the data set on HCT-116, 2 µM; in the data set on MCF7, 26.6 µM; with BPH-1, more than 100 µM. Moreover, the Activity entry with PC-3 [2] is “Dose-dependent effect”; in the data set on PC-3 [4], “Dose-dependent effect”; in the data set with PC-3 [6], “Dose-dependent effect”; with PC-3 [10] it was “Non-Toxic”; in the data set on PC-3 [13] it was “Non-Toxic”; with PC-3 [14], “Dose-dependent effect”. Further, the inhibition entry (with PC-3 [3]; with PC-3 [5]; in data set [9]; in [11]; in data set [12]; in the data set listed under Homo sapiens [17]) was “Active” in each case. For the same compound, the inhibition entry in the data set with PC-3 [18] is “Active”. Moreover, the outcome in the data set on PC-3 [7], in the data set on PC-3 [19] and in the data set with PC-3 [20] was Active. The inhibition result in the data set filed under Homo sapiens [8], in the data set filed under Homo sapiens [15] and in the data set filed under Homo sapiens [16] was “Dose-dependent effect” each time.
For `COc1cc(/C=C/C(C)=O)ccc1OCc1cn(-c2ccc(C=O)cc2)nn1`, the IC50 in the data set with PC-3 [1] is 80.7 µM; with HCT-116 it was 76.2 µM; in the data set on MCF7, 86.4 µM.
As for `COc1cc(/C=C/C(C)=O)ccc1OCc1cn(-c2ccc(-c3ccccc3)cc2)nn1`, the values for the IC50 with PC-3 [1], in the data set with HCT-116 and with MCF7 were 56.8 µM, 65.2 µM and 65.4 µM, respectively.
The corresponding values for `CCOC(=O)c1ccc(-n2cc(COc3ccc(/C=C/C(C)=O)cc3OC)nn2)cc1` are 59.2 µM, 78.9 µM and more than 100 µM.
The corresponding values for `COc1cc(/C=C/C(C)=O)ccc1O` [DEHYDROZINGERONE] are 43.2 µM, 34.8 µM and 54.6 µM.
In the case of `COc1ccc(-n2cc(COc3ccc(/C=C/C(C)=O)cc3OC)nn2)cc1`, the IC50 came out at 2.01 µM in the data set with PC-3 [1], 21.3 µM with HCT-116 and 33.7 µM with MCF7.
On to `COc1cc(/C=C/C(C)=O)ccc1OCc1cn(-c2ccc(C(F)(F)F)c(C(F)(F)F)c2)nn1`, for which the IC50 was determined as 67.2 µM in the data set with PC-3 [1], 57.8 µM in the data set on HCT-116 and 87.4 µM with MCF7.
In the case of `COc1cccc(-n2cc(COc3ccc(/C=C/C(C)=O)cc3OC)nn2)c1`, the IC50 in the data set on PC-3 [1] came to 31.6 µM; with HCT-116, 29.6 µM; with MCF7, 1.8 µM.
For the compound `COc1cc(/C=C/C(C)=O)ccc1OCc1cn(-c2ccccc2Cl)nn1`, the IC50 in the data set with PC-3 [1] amounted to 48 µM; with HCT-116, 39 µM; in the data set with MCF7, 2.19 µM.
As to `COc1cc(/C=C/C(C)=O)ccc1OCc1cn(-c2ccccc2)nn1`, the IC50 is 78.6 µM with PC-3 [1], 67.3 µM in the data set on HCT-116 and more than 100 µM in the data set with MCF7.
For `COc1cc(/C=C/C(C)=O)ccc1OCc1cn(-c2ccccc2CO)nn1`, the IC50 with PC-3 [1] is 50.3 µM; in the data set with HCT-116, more than 100 µM; in the data set on MCF7, 65.8 µM.
On the same counts, the results for `COc1cc(/C=C/C(C)=O)ccc1OCc1cn(-c2ccccc2O)nn1` are 59.2 µM, 76.4 µM and more than 100 µM.
With `COc1cc(/C=C/C(C)=O)ccc1OCc1cn(-c2ccc(NC(=O)c3ccccc3)cc2)nn1`, the IC50 in the data set with PC-3 [1] is 76.8 µM; with HCT-116 it was more than 100 µM; with MCF7 it was 86.7 µM.
For `COc1cc(/C=C/C(C)=O)ccc1OCc1cn(-c2ccc([N+](=O)[O-])cc2)nn1`, the IC50 in the data set on PC-3 [1] is 46.7 µM; with HCT-116, 96.3 µM; in the data set on MCF7, more than 100 µM.
Consider `C#CCOc1ccc(/C=C/C(C)=O)cc1OC`, for which the IC50 with PC-3 [1] was determined as 40.2 µM; in the data set with HCT-116 it was 49.7 µM; in the data set on MCF7 it was 65.4 µM.
The corresponding values for `COc1cc(/C=C/C(C)=O)ccc1OCc1cn(-c2ccc(C)cc2)nn1` are 58.1 µM, 76.6 µM and more than 100 µM.
On to `COc1cc(/C=C/C(C)=O)ccc1OCc1cn(-c2ccc(/N=N/c3ccccc3)cc2)nn1`, for which the IC50 with PC-3 [1] is 42.1 µM; with HCT-116, more than 100 µM; with MCF7 it was 75.9 µM.
